Results pooled from the literature.
Protocols differ between the studies behind these lines.
Organism: Mycobacterium tuberculosis
Read-out: microbial growth

| SMILES | method | strain | time | MIC |
| --- | --- | --- | --- | --- |
| COc1ccc(Cc2c(C)c(C#N)c3[nH]c4ccccc4n3c2=O)cc1 | broth dilution | H37RV | – | 0.25 µg/mL |
| N#Cc1cc(C(F)(F)F)cc2c(=O)nc(N3CCN(CC4CCC4)CC3)sc12 | resazurin | H37RV | – | > 2 µM |
| O=C1COCCN1c1ccc(CO[C@@H]2COc3nc([N+](=O)[O-])cn3C2)cc1 | – | H37RV | – | 0.4 to 0.8 µg/mL |
| COC(=O)c1cc(-c2cccc(NC(=S)Nc3cccc(Br)c3)c2)on1 | – | ATCC27294 H37RV | 7 days | 8 µg/mL |
| CO[C@H]1/C=C/O[C@@]2(C)Oc3c(C)c(O)c4c(O)c(c(/C=N/N5CCN(C)CC5)c(O)c4c3C2=O)NC(=O)/C(C)=C\C=C\[C@H](C)[C@H](O)[C@@H](C)[C@@H](O)[C@@H](C)[C@H](OC(C)=O)[C@@H]1C | – | H37RV | – | 0.009 µM |
| COC(=O)c1cc(-c2cccc(NC(=O)Nc3cccc(F)c3)c2)on1 | – | ATCC27294 H37RV | 7 days | 2 µg/mL |
| CC1CCC2(CC1)SC(C)C(=O)N2NC(=O)c1[nH]c2ccc(Cl)cc2c1-c1ccccc1 (stereo not drawn) | – | ATCC27294 H37RV | – | 1000 µM |
| COC1C(O)C(n2ccc(=O)[nH]c2=O)OC1C(OC1OC(C(=O)NC2CCCCNC2=O)=CC(O)C1O)C(N)=O (stereo not drawn) | resazurin | H37RV | – | 12.5 µg/mL |
| O=C1C(=NNc2nc(-c3ccccc3)cs2)C(N=Cc2ccc([N+](=O)[O-])cc2)=NN1c1ccccc1 | resazurin | H37RV | 5 days | 50.5 µM |
| CC1CC(C)(C)CC2(C1)SC(C)C(=O)N2NC(=O)c1[nH]c2ccc(Cl)cc2c1-c1ccccc1 (stereo not drawn) | – | ATCC27294 H37RV | – | 1000 µM |
| C[C@@H]([C@H](N)C(=O)N[C@H](C(=O)O)[C@H]1O[C@@H](n2ccc(=O)[nH]c2=O)[C@H](O)[C@@H]1O)[C@H](O)c1ccc(O)cn1 | – | H37RV | 14 days | > 50 µg/mL |
| O=C(CNS(=O)(=O)c1ccc([N+](=O)[O-])cc1)N1CCN(C(c2ccc(F)cc2)c2ccc(F)cc2)CC1 | – | ATCC27294 H37RV | – | 25 µg/mL |
| COc1cc(C=NC2=NN(c3ccccc3)C(=O)C2=NNc2nc(-c3ccccc3)cs2)ccc1O | resazurin | H37RV | – | 12.5 µg/mL |
| Cc1cc(C)n(C(=O)c2ccc(-n3c(C)ccc3C)cc2)n1 | broth dilution | H37RV | 21 days | 8 µg/mL |
| O=C(NC(=O)c1cc2c(F)cc(F)cc2[nH]1)c1cccc(Cl)c1 | resazurin | H37RV | – | > 96 µM |
| O=C(NN1C(=O)CSC12CCC(c1ccccc1)CC2)c1[nH]c2ccc(Cl)cc2c1-c1ccccc1 (stereo not drawn) | – | ATCC27294 H37RV | – | 3.9 µM |
| CO[C@H]1/C=C/O[C@@]2(C)Oc3c(C)c(O)c4c(O)c(c(/C=N/N5CCN(C)CC5)c(O)c4c3C2=O)NC(=O)/C(C)=C\C=C\[C@H](C)[C@H](O)[C@@H](C)[C@@H](O)[C@@H](C)[C@H](OC(C)=O)[C@@H]1C | – | – | – | 0.02 µg/mL |
| CCc1nc2ccc(Cl)cn2c1C(=O)NCc1cccc(S(F)(F)(F)(F)F)c1 | – | H37RV | 5 days | 0.28 µM |
| NC(=O)c1cnccn1 | resazurin | H37RV | – | 3.12 µg/mL |
| O=C(CCNS(=O)(=O)c1ccc([N+](=O)[O-])cc1)N1CCN(C(c2ccc(F)cc2)c2ccc(F)cc2)CC1 | – | ATCC27294 H37RV | – | 25 µg/mL |
| O=C1C(Cl)=C(Cl)C(=O)c2ccccc21 | – | H37RV | 14 days | 10 µg/mL |
| Cc1ccc2nc(C)c(C(=O)NCc3cccc(S(F)(F)(F)(F)F)c3)n2c1 | – | H37RV | 5 days | 0.2 µM |
| [H]/N=C(/N)N[C@H]1[C@H](O)[C@@H](O)[C@H](O[C@@H]2O[C@@H](C)[C@](O)(C=O)[C@H]2O[C@@H]2O[C@@H](CO)[C@H](O)[C@@H](O)[C@@H]2NC)[C@@H](N/C(N)=N\[H])[C@@H]1O | resazurin | H37RV | – | 6.25 µg/mL |
| COC(=O)c1cc(-c2cccc(NC(=O)Nc3ccccc3C)c2)on1 | – | ATCC27294 H37RV | 7 days | 2 µg/mL |
| CC(C)[C@H]1CO[C@]23CCN(Cc4ccccc4)C[C@H]2CCC(=O)N13 | – | H37RV | 7 days | 7.3 µM |
| CCCCCCCCCCC[C@@H](C[C@@H]1OC(=O)[C@H]1CCCCCC)OC(=O)[C@H](CC(C)C)NC=O | resazurin | H37RA | – | 24 µg/mL |

| SMILES | method | strain | time | MIC |
| --- | --- | --- | --- | --- |
| NNC(=O)c1ccncc1 | broth dilution | H37RV | 21 days | 0.25 µg/mL |
| O=C(Nc1cccc(-c2cc(C(=O)O)no2)c1)Nc1ccc(Cl)c(Cl)c1 | – | ATCC27294 H37RV | 7 days | 64 µg/mL |
| CC[C@@H](CO)NCCN[C@@H](CC)CO | – | H37RV | – | 5 µg/mL |
| [O-][n+]1ccccc1SSc1cccc[n+]1[O-] | resazurin | – | – | 0.23 µM |
| CC1SC2(CCC(c3ccccc3)CC2)N(NC(=O)c2[nH]c3ccc(Cl)cc3c2-c2ccccc2)C1=O (stereo not drawn) | – | ATCC27294 H37RV | – | 7.8 µM |
| CN[C@H](CC(C)C)C(=O)N[C@H]1C(=O)N[C@@H](CC(N)=O)C(=O)N[C@H]2C(=O)N[C@H]3C(=O)N[C@H](C(=O)N[C@H](C(=O)O)c4cc(O)cc(O)c4-c4cc3ccc4O)[C@H](O)c3ccc(c(Cl)c3)Oc3cc2cc(c3O[C@@H]2O[C@H](CO)[C@@H](O)[C@H](O)[C@H]2O[C@H]2C[C@](C)(N)[C@H](O)[C@H](C)O2)Oc2ccc(cc2Cl)[C@H]1O | resazurin | H37RA | 14 days | 65 µg/mL |
| NNC(=O)c1ccncc1 | – | H37RV | – | > 13.7 µg/mL |
| CO[C@H]1/C=C/O[C@@]2(C)Oc3c(C)c(O)c4c(O)c(c(/C=N/N5CCN(C)CC5)c(O)c4c3C2=O)NC(=O)/C(C)=C\C=C\[C@H](C)[C@H](O)[C@@H](C)[C@@H](O)[C@@H](C)[C@H](OC(C)=O)[C@@H]1C | resazurin | H37RA | 14 days | 0.06 µg/mL |
| CO[C@H]1/C=C/O[C@@]2(C)Oc3c(C)c(O)c4c(O)c(c(/C=N/N5CCN(C)CC5)c(O)c4c3C2=O)NC(=O)/C(C)=C\C=C\[C@H](C)[C@H](O)[C@@H](C)[C@@H](O)[C@@H](C)[C@H](OC(C)=O)[C@@H]1C | resazurin | H37RV | 14 days | 0.075 µM |
| Nc1ccc(C(=O)O)c(O)c1 | broth dilution | H37RV | – | 0.125 µg/mL |
| CC(C)[C@H]1CO[C@]23CCN(Cc4ccc(OC(F)(F)F)cc4)C[C@H]2CCC(=O)N13 | resazurin | H37RV | 7 days | 0.17 µM |
| CO[C@H]1/C=C/O[C@@]2(C)Oc3c(C)c(O)c4c(O)c(c(/C=N/N5CCN(C)CC5)c(O)c4c3C2=O)NC(=O)/C(C)=C\C=C\[C@H](C)[C@H](O)[C@@H](C)[C@@H](O)[C@@H](C)[C@H](OC(C)=O)[C@@H]1C | – | ATCC27294 H37RV | 8 days | 0.06 µg/mL |
| NNC(=O)c1ccncc1 | – | ATCC27294 H37RV | 7 days | 0.03 µg/mL |
| CCCCCCC/C=C\C(O)C#CC#CC(=O)CCOC (stereo not drawn) | resazurin | ATCC27294 H37RV | 7 days | > 60 µg/mL |
| COC(=O)c1cc(-c2cccc(NC(=S)Nc3ccc(OC)cc3)c2)on1 | – | ATCC27294 H37RV | 7 days | 2 µg/mL |
| O=C1NN=C(N=Cc2ccccc2O)C1=NNn1c(-c2ccccc2)nc2ccccc2c1=O | resazurin | H37RV | – | 13.8 µM |
| COC(=O)c1cc(-c2cccc(NC(=S)Nc3ccc(C#N)cc3)c2)on1 | – | ATCC27294 H37RV | 7 days | 2 µg/mL |
| CN(C)c1ccc(C=NC2=NN(c3ccccc3)C(=O)C2=NNc2nc(-c3ccccc3)cs2)cc1 | resazurin | H37RV | – | 6.25 µg/mL |
| NNC(=O)c1ccncc1 | – | H37RV | 5 days | 0.3 µM |
| COC(=O)c1cc(-c2cccc(NC(=O)Nc3ccc(F)c(F)c3)c2)on1 | – | ATCC27294 H37RV | 7 days | 0.5 µg/mL |
| c1ccc(-c2nc3cc(Nc4nccn4-c4cc(NC5CCCC5)ncn4)ccc3[nH]2)cc1 | – | W4 | – | > 20 µM |
| O=C(NN1C(=O)CSC12CCCC2)c1[nH]c2ccc(Cl)cc2c1-c1ccccc1 | – | ATCC27294 H37RV | – | 1000 µM |
| Cc1ccc(C)n1-c1ccc(-c2nnc(-c3cccc([N+](=O)[O-])c3)[nH]2)cc1 | broth dilution | H37RV | 21 days | 16 µg/mL |
| Cc1ccc(-c2nc3ccc(C)cn3c2CC(=O)N(C)C)cc1 | – | H37RV | 5 days | 10 to 11 µM |
| Cc1c(Cc2ccc(Cl)cc2)c(=O)n2c([nH]c3ccccc32)c1C#N | broth dilution | H37RV | – | 1 µg/mL |
